# Screens: PubChem BioAssay, several laboratories
# APP 5'UTR act – activators of APP 5'UTR luciferase reporter, primary screen, SH-SY5Y cells; SH-SY5Y APP 5'UTR luciferase reporter, luminescence; zero percent = DMSO vehicle wells; activation, % at 2 µM; 190,000 tested, 1% active; AID 1276, 2008;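 active = activation above a set limit, based on mean plus 3 SD of controls, cut at about 140% in these data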
# APP 5UTR inh – inhibitors of APP translation via 5'UTR reporter, primary screen, APP 5'UTR luciferase, SH-SY5Y cells. 190,000 tested, 0.82% active. SH-SY5Y APP 5'UTR-luciferase reporter, luminescence. inhibition, % at 2 µM;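 active = inhibition above a set limit, derived from the sample mean plus 3 SD, cut at about 45% in these data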
# STAT1 act – STAT1 signaling activators, primary screen, cell-based, HTS, luciferase reporter; NIH 3T3 STAT1-luciferase reporter, IFN-gamma, luminescence; 100% = IFN-gamma alone, no compound; activation (% of control), % at 5.5 µM; 200,000 tested, 2.6% active; AID 932, 2007;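 active = activation above the screen-wide mean activation plus 3 SD, cut at about 130% in these data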;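 also: raw ratio to IFN-gamma control signal so 100% means no change and 0% no light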
# FLuc inh counter – firefly luciferase enzyme inhibitors, primary screen, artefact control for luciferase-based inhibitor screens, biochemical, luminescence, ATPLite; 200,000 tested, 1.5% active; inhibition, % at 10 µM; AID 1006, 2008; 10 min;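 active = inhibition above about 50% when tested at 10 µM, limit read from the data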
# Target sequence (P08659 whole entry, looked up): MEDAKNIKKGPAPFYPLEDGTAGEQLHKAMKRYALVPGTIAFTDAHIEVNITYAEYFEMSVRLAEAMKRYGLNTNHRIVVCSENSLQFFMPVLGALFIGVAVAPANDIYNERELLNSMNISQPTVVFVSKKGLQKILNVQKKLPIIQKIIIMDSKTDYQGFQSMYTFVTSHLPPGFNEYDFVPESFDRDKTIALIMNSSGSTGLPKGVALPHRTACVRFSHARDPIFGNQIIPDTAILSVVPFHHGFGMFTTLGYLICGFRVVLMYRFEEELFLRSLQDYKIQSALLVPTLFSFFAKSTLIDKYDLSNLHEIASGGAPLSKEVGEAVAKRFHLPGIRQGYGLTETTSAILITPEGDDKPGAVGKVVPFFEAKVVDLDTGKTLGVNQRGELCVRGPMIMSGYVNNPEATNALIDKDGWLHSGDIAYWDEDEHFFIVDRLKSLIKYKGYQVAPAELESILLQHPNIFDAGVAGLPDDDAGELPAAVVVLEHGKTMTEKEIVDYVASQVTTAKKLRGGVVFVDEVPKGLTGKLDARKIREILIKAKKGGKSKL
# NF-kB expr up – activators of NF-kB expression in neurons, primary screen, cell-based, HTS. human neuronal cells, NF-kB reporter expression; hits give high values. fold change at 12.5 µM. 190,000 tested, 1.6% active. AID 1239, 2008; in the data active = fold change above about 3.3
# FLuc stim CS – FLuc activators, initial screening, artefact control for FLuc-dependent activation tests, biochemical, ATPlite luminescence. ATPlite luciferase biochemical, 10 min; 0 = ATP-free wells, 1 = DMSO control. AID 1027, 2008. 200,000 tested, under 10 active. Luciferin 4-monooxygenase (Photinus pyralis), P08659. activation factor at 10 µM;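 active = luciferase activation factor, scaled between plate controls, of at least 2 with compound at 10 µM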
#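 assay system = Luciferase/luciferin detection reagent, cell-free biochemical luciferase assay | also added = ATP substrate | times = 10 min post-reagent at room temperature | measured by = luminescence from luciferase reaction | measure = luciferase activation, seen as luminescence increase over controls | benchmarks = low control with PBS replacing ATP, high control enzyme plus ATP without compound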
# * hit, by the source's call; . = no result given. This is a sample that favours compounds with a hit; in the whole collection about 4.8% have one here.
SMILES,APP 5'UTR act,APP 5UTR inh,STAT1 act,FLuc inh counter,NF-kB expr up,FLuc stim CS
Cc1ccc(CN=c2c([N+](=O)[O-])nn(-c3ccc(Cl)cc3)n2O)cc1,11,-11,140*,4,1.2,1
O=C(c1ccccc1)N1CCN(S(=O)(=O)c2cccc(NS(=O)(=O)c3ccccc3)c2)CC1,1,-1,95,-2,1.6,1
CCOC(=O)/C=C(\C)N1N=C(c2ccccc2)CC1c1ccccc1 (stereo not given),83,-83,142*,9,2.5,0.9
COC(=O)c1sc(NC(=S)NC(=O)c2ccccc2Cl)nc1C,30,-30,121,67*,1.3,0.3
COc1cc(/C=C/CN2CCN(Cc3ccc(C)o3)C(CCO)C2)ccc1O (stereo not given),-11,11,94,-4,1.1,1
COC(=O)c1[nH]c2ccc(Br)cc2c1NC(=O)CN1CCN(C2CCCCC2)CC1,8,-8,90,-7,4*,1.1
CC(C)(C)C(=O)Nc1ccc2c(c1)-c1cc(NC(=O)C(C)(C)C)ccc1C2,16,-16,101,-3,1.1,1
CCNC(=O)CSc1nc(-c2ccc(F)cc2)cs1,23,-23,117,8,1.8,0.9
Cc1ccc(/C=C2/SC(=O)N(CC(=O)N3CCOCC3)C2=O)s1,1,-1,104,-1,1.1,1
CNC(=O)COC(=O)/C=C/c1c(C)nn(-c2ccccc2)c1C,-11,11,96,-2,1,1
O=C(Nc1sc2c(c1C(=O)O)CCCCC2)c1ccco1,79,-79,122,74*,1.9,0.3
COc1ccc(-c2[nH]c(-c3cccc(OC)c3)nc2SCC(=O)NCc2ccco2)cc1,11,-11,97,-4,0.48,1
O=C(/C=C/c1ccccc1)NCCCNC(=O)/C=C/c1ccccc1,6,-6,94,4,1.2,1
COc1ccc(S(=O)(=O)N(CCc2ccccc2)CC(=O)O)cc1C,3,-4,102,-1,1.3,1
CCOc1ccccc1OCC(=O)Nc1nc2ccccc2[nH]1,-29,29,104,19,1.7,0.8
CN(C)c1ccc(Nc2nc(N)c([N+](=O)[O-])c(N3CCOCC3)n2)cc1,-10,10,94,0,1.2,1
O=C(NNC(=S)Nc1ccccc1)c1cccs1,66,-66,130*,44,2.5,0.6
CCOC(=O)Cc1csc(NC(=O)c2cc3ccccc3o2)n1,18,-18,111,36,0.91,0.6
COC(=O)Cn1c(O)c(N=NC(=O)c2ccc3c(c2)OCO3)c2ccccc21,18,-18,97,76*,1.7,0.2
O=C(NC(c1ccc(Cl)cc1)c1cc(Cl)c2cccnc2c1O)c1cccnc1 (stereo not given),-79,79*,90,-4,1.3,1
CCOC(=S)N/C(=N\S(=O)(=O)c1ccccc1)c1ccccc1,-3,3,101,-5,1.2,1
c1cnc2nc(-c3ccc4c(c3)OCO4)cn2c1,62,-62,136*,55*,2.2,0.4
C/C(=N\OC(=O)c1cccc(C(F)(F)F)c1)c1sc(-c2ccccc2)nc1C,11,-11,96,-3,4*,1
CCNC(=O)COC(=O)c1ccc(-c2nc3ccccc3s2)s1,52,-52,98,87*,1.1,0.1
Cc1c(C(=O)OCC(=O)Nc2c(C)n(C)n(-c3ccccc3)c2=O)oc2ccccc12,31,-31,97,-7,1,1.1
SMILES,APP 5'UTR act,APP 5UTR inh,STAT1 act,FLuc inh counter,NF-kB expr up,FLuc stim CS
Cc1nn(C)cc1/C=C/C(=O)c1ccccc1,161*,-161,111,54*,11*,0.5
O=C(CSc1nc(O)cc(=O)[nH]1)N1CCCc2ccccc21,-10,10,100,0,0.78,1
COc1ccc(-c2nc3ccccc3s2)cc1,169*,-169,33,92*,3.2,0.1
C/C(=N\NC(=O)c1ccc(Cl)cc1)c1cccc(NC(=O)c2cccnc2)c1,-7,7,103,63*,1.1,0.4
CN(C)c1ccc(/C=N/NC(=S)NCc2ccco2)cc1,32,-32,104,-2,1,1
O=c1cc(O)c2sc(Nc3ccc(F)cc3)nc2[nH]1,-3,3,95,-2,2.6,1
COc1ccc(S(=O)(=O)N2CCCC(C(=O)NCc3ccncc3)C2)cc1 (stereo not given),-2,2,90,-3,0.94,1
COC(=O)CCC(=O)NC(=S)Nc1sc(C)c(C)c1C(N)=O,-94,94*,99,-9,1.3,1.1
CCOc1cc(N2CCOCC2)c(OCC)cc1NC(=O)c1cc(-c2ccco2)nc2ccccc12,-49,49*,81,-2,0.46,1
CCCCOc1ccc(-c2nnc(N)s2)cc1,25,-25,126,41,2.1,0.6
CC(C)(C)c1ccc(C(=O)CCCSC2=C(C#N)C(c3ccco3)C3=C(CCCC3=O)N2)cc1 (stereo not given),25,-25,96,2,0.67,1
Fc1ccccc1CSc1ncnc2sc3c(c12)CCCC3,.,.,105,-4,0.84,1
CCC(=NCCc1c(C)[nH]c2ccc(C)cc12)C1=C(O)CC(c2ccccc2)CC1=O (stereo not given),-95,95*,108,-8,0.97,1.1
CC(Oc1ccccc1)C(=O)NNC(=O)c1ccccn1 (stereo not given),15,-15,94,-3,0.94,1
CC1CCN(c2nc(Cl)nc(Nc3ccc([N+](=O)[O-])cc3)n2)CC1,-27,27,94,-8,1.1,1.1
COc1cccc(-c2nc(-c3ccccc3)no2)c1,128,-128,150*,46,7.3*,0.5
COc1ccc(NC(=O)CSc2nc(N)c3cc4c(nc3n2)CCCC4)cc1,38,-38,106,62*,1.1,0.4
CCOC(=O)C(C)n1cnc2c(nnn2Cc2ccc(C)cc2)c1=O (stereo not given),7,-7,92,-3,1,1
COC(=O)Cc1ccc(NC(=O)c2ccccc2Br)cc1,-19,19,97,20,1.2,0.8
COc1cc(CNc2ccc(N3CCN(C(C)=O)CC3)cc2)ccc1OCc1ccc(F)cc1,-2,2,105,0,1.1,1
O=C1CC(c2cc(F)ccc2F)c2cc3c(cc2N1)CCC3 (stereo not given),-83,84*,77,2,1.3,1
CC(C)c1ccc(NC(=O)C(=O)C2C(=O)Nc3ccccc32)cc1 (stereo not given),2,-2,104,52*,1.5,0.5
Oc1ccccc1-c1csc(-c2ccccc2)n1,116,-116,131*,34,1.2,0.7
Clc1ccc(OCc2cn3ccccc3n2)c2ncccc12,83,-83,145*,22,3,0.8
CCOc1ccc(-c2n[nH]c(C(=O)NN)c2C)cc1,14,-14,129*,-4,0.96,1
COC(=O)C(C)N(c1ccc(OC)cc1)S(C)(=O)=O (stereo not given),10,-10,102,-3,1.3,1
